Source: PubChem (several laboratories)
This is a sample that favours compounds with a hit; in the whole collection about 4.4% have one here.
AI-2 QS modul = Vibrio harveyi AI-2 quorum sensing modulators, primary screen, JMH597 strain, luminescence/OD600 ratio. 300,000 tested, 0.4% active. activity change, % at 7.5 µM. Vibrio harveyi JMH597 AI-2 luminescence/OD600 ratio, 9 h; hits give low values; strain lacks LuxN and CqsS sensors; 0 = neutral-control median. AID 2094, 2009; in the data active = activity change below about -75%, passing the limit was not always enough; inconclusive = no clear call, values can overlap the other calls;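 note: luminescence divided by OD600 gain over 9 h not by final OD600 alone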
MsrA act = bovine MsrA enzyme activators, primary screen, biochemical, absorbance, HTS. Methionine sulfoxide reductase A (Bos taurus). purified bovine MsrA, absorbance read-out. activation, % at 10.6 µM. 360,000 tested, 0.3% active; in the data active = activation above about 7.5%
AHR activator = AHR activators, primary screen, cell-based, luminescence, luciferase reporter, human. AHR-responsive luciferase reporter cells. activation, % at 5 µM. 320,000 tested, 2.5% active; in the data active = activation above about 47%
MsrA inhibitor = bovine MsrA enzyme inhibitors, primary screen, biochemical, absorbance, HTS; Methionine sulfoxide reductase A (Bos taurus); purified bovine MsrA, absorbance read-out; inhibition, % at 15.5 µM; 360,000 tested, 0.75% active; AID 651718, 2012; in the data active = inhibition above about 4.5%
TbMetRS inhib = T. brucei MetRS inhibitors, primary screen, biochemical, luminescence; 360,000 tested, 0.4% active; purified T. brucei MetRS, ATP depletion, Kinase-Glo luminescence; inhibition, % at 11.9 µM; AID 624268, 2012; methionyl-tRNA synthetase (Trypanosoma brucei brucei);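 active = inhibition above a per-plate cutoff of the control wells' mean inhibition plus 3 SD, cut at about 5.5% in these data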
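Assay system: T. brucei methionyl-tRNA synthetase, purified | Medium: HEPES buffer with MgCl2, KCl, DTT, spermine, BSA, pyrophosphatase | Compound: 11.9 µM single point | Incubation: 15 min enzyme-compound preincubation, 2 h reaction, 10 min detection, 25 °C | Measured by: Kinase-Glo luciferase luminescence reporting remaining unconsumed ATP | Measure: % inhibition normalized to control-well medians | Replication: Singlicate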
m5-HT2A agonist = mouse Htr2a agonists via beta-arrestin recruitment, primary screen, cell-based, luminescence; activation, % at 7.6 µM; AID 624169, 2012; CHO-K1 mHTR2A beta-arrestin complementation; percent of 30 µM serotonin response; 5-hydroxytryptamine receptor 2A (Mus musculus), P35363; 360,000 tested, 0.66% active;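 active = activation above a run cutoff, the mean activation of all tested compounds plus 3 SD, cut at about 14% in these data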
Target sequence (P35363 whole entry, looked up): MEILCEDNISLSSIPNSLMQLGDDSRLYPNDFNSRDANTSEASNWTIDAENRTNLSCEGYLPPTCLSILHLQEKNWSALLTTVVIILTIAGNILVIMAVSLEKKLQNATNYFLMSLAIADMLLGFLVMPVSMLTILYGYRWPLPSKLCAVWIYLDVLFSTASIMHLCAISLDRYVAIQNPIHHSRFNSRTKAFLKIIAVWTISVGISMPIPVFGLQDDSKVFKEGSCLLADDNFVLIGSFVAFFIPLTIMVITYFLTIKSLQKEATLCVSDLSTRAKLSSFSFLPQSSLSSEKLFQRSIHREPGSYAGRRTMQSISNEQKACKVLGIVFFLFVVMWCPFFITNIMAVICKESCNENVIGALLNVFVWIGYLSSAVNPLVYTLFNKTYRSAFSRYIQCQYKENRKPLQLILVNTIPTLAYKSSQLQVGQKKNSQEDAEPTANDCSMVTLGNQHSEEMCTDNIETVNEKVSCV
JMH597 growth = Vibrio harveyi growth inhibition, confirmation, counter-screen for AI-2 quorum sensing project, JMH597 strain, OD600 absorbance; 750 tested, 1% active; 9 h; lacks LuxN and CqsS sensors; growth inhibition, % at 7.5 µM; shares compounds with AI-2 QS modul;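 active = every replicate shows growth inhibition above 50%; inconclusive = at least half, but not all, replicates pass that cutoff; inactive = fewer than half of replicates pass it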
BB721 lum counter = luminescence inhibition in constitutive-on V. harveyi, confirmation, counter-screen for LuxS inhibitor project, strain BB721, luminescence readout. AID 2727, 2010. shares compounds with AI-2 QS modul. Vibrio harveyi BB721 luminescence, 9 h. 750 tested, 95% active. inhibition, % at 7.5 µM;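 active = inhibition above about 80% in every replicate, not just on average, limit read from the data; inconclusive = at least half of replicates past the limit, but not all; inactive = fewer than half of replicates past the limit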
BB721 growth = growth inhibition of V. harveyi BB721, confirmation, cytotoxicity control for AI-2 quorum sensing inhibitors, strain BB721, absorbance OD600. 750 tested, 3% active. Vibrio harveyi BB721 growth, 9 h. growth inhibition, % at 7.5 µM. shares compounds with AI-2 QS modul;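 active = every replicate shows growth inhibition above 50%; inconclusive = at least half but not all replicates above 50% inhibition; inactive = under half of replicates above 50% inhibition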
JMH597 AI-2 mod = Vibrio harveyi AI-2 signaling luminescence modulation – JMH597 strain, confirmation; shares compounds with AI-2 QS modul; Vibrio harveyi JMH597 AI-2 quorum sensing luminescence, 9 h; luxN and CqsS knockout, AI-2 only; inhibition, % at 7.5 µM; 750 tested, 97% active;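 active = every replicate shows more than 75% inhibition of signal versus neutral control wells; inconclusive = half to three quarters of replicates exceed 75% inhibition; inactive = fewer than half of replicates exceed 75% inhibition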
Of the large screens only hits and unclear results are named; the others gave an inactive call (follow-up assays come after a bar, where shown).

Cc1cccc(C)c1NC(=O)CN(C)C(=O)C1CC1C (stereo not drawn)	none (no result: AI-2 QS modul)
CC(C)c1nnc(NC(=O)CCN2C(=O)c3ccccc3C2=O)s1	AI-2 QS modul -83 | JMH597 growth inactive | BB721 lum counter 95 | BB721 growth inactive | JMH597 AI-2 mod 96
O=C(Cn1c(=O)oc2cc(S(=O)(=O)N3CCCC3)ccc21)NCc1ccccn1	AI-2 QS modul -96.8 | JMH597 growth inactive | BB721 lum counter 99.2 | BB721 growth inactive | JMH597 AI-2 mod 99.2
CCOC(=O)C1=CC[C@@H](c2ccccc2Cl)N(S(=O)(=O)c2ccc(C)cc2)[C@H]1C(=O)OCC	none (no result: AI-2 QS modul)
O=C(CSc1nnc(-c2ccc(S(=O)(=O)N3CCCC3)cc2)o1)NCc1ccco1	AI-2 QS modul -83.4 | JMH597 growth inactive | BB721 lum counter 84.2 | BB721 growth inactive | JMH597 AI-2 mod 89.8
COCc1cc(N2CCN(C(=O)OC(C)(C)C)C[C@H]2C)ccc1N1C[C@@H](C)O[C@@H](C)C1	none (no result: AI-2 QS modul, MsrA act, AHR activator, TbMetRS inhib, m5-HT2A agonist)
Cc1ccc(NC(=O)Cn2nc(C)c3ccccc3c2=O)cc1F	AI-2 QS modul -93 | JMH597 growth inactive | BB721 lum counter 99 | BB721 growth inactive | JMH597 AI-2 mod 99
c1ccc(-c2nc(-c3cccs3)[nH]c2-c2ccccc2)cc1	none (no result: AI-2 QS modul)
O=C(Nc1ccc(Nc2ccccc2)cc1)c1ccccc1	AI-2 QS modul -91 (no result: MsrA act, TbMetRS inhib, m5-HT2A agonist) | JMH597 growth inactive | BB721 lum counter 95 | BB721 growth inactive | JMH597 AI-2 mod 96
CCC1(c2ccccc2)NC(=O)N(CC(=O)Nc2cccc(C#N)c2)C1=O (stereo not drawn)	AI-2 QS modul -94 | JMH597 growth inactive | BB721 lum counter 96 | BB721 growth inactive | JMH597 AI-2 mod 97
O=C(CN1C(=O)NC2(CCCCC2)C1=O)Oc1ccc2ccc(=O)oc2c1	none (no result: AI-2 QS modul)
O=C(O)c1ccc(NCc2ccc(Br)cc2)cc1	AI-2 QS modul -95.9 | JMH597 growth inactive | BB721 lum counter 99.7 | BB721 growth inactive | JMH597 AI-2 mod 99.8
CC(C)c1ccc(/C=N/n2c(COc3ccccc3)n[nH]c2=S)cc1	none
Cc1sc2ncnc(OCC(=O)c3ccc(S(=O)(=O)N4CCCC4)cc3)c2c1C	AI-2 QS modul -90.1 | JMH597 growth inconclusive | BB721 lum counter 97.8 | BB721 growth 68.9 | JMH597 AI-2 mod 98.9
c1ccc(OCc2nc(-c3cccs3)no2)cc1	AI-2 QS modul -84 | JMH597 growth inactive | BB721 lum counter 96 | BB721 growth inactive | JMH597 AI-2 mod 97
N/C(=N\OC(=O)COc1ccc2ccccc2c1)c1cccnc1	AI-2 QS modul -90 | JMH597 growth inactive | BB721 lum counter 98 | BB721 growth inactive | JMH597 AI-2 mod 99
Cc1ccccc1-c1ccc2c(c1)[C@@H]1C[C@H](N(C)CC3CCCCC3)[C@H]([C@H](C)O)CN1CC2	none (no result: AI-2 QS modul, MsrA act, AHR activator, TbMetRS inhib, m5-HT2A agonist)
COc1ccc(/C=C(/C#N)C(=O)Nc2cccc(C)c2C)cc1C(=O)O	none
O=C(Nc1nnc([C@@H]2C[C@H](O)[C@@H](CO)O2)s1)c1cccs1	none (no result: AI-2 QS modul, AHR activator)
O=C(/C=C/c1ccccc1)NNc1ccc(Cl)cc1	AI-2 QS modul -97 | JMH597 growth inactive | BB721 lum counter 100 | BB721 growth inconclusive | JMH597 AI-2 mod 100
N#Cc1cccc2c1-c1ccccc1/C2=N/NC(N)=O	none (no result: MsrA inhibitor)
